Results reported in ChEMBL document CHEMBL1141142, “Application of fluorescence microscopy for investigation of cellular distribution of dinuclear platinum anticancer drugs” (J Med Chem, 2005).
pIC50: −log10 of the molar value.

What was measured:
Type in all cases: functional
Homo sapiens = species: Homo sapiens; assay: Relative ratio of IC50 values in both cell lines (U2-OS/Pt)/U2-OS)
Method in brief: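 Ratio of IC50 in U2-OS/Pt over U2-OS, both from the 72 h MTT growth-inhibition assay (quadruplicate wells, five dilutions, OD 590 nm, IC50 derived graphically).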

[1] = Inhibitory concentration required for in vitro cytotoxic activity against human U2-OS osteosarcoma cell line
Method in brief: (§1)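 MTT growth inhibition; U2-OS or cisplatin-resistant U2-OS/Pt monolayers in DMEM with 10% fetal calf serum, penicillin/streptomycin; (3-5) × 10³ cells/well, attached overnight; five dilutions (from 1 mg/mL stocks in water or dimethylformamide) added in quadruplicate; 72 h exposure; MTT ~120 min, DMSO dissolution, OD 590 nm; IC50 versus control read graphically.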

[2] = Inhibitory concentration required for in vitro cytotoxic activity against human U2-OS osteosarcoma cell line (cisplatin Resistant); method in brief: as §1

Sequence	RF (Homo sapiens)	pIC50 [1]	pIC50 [2]
CISPLATIN [listing 1 of 2 here]	2.5	–	–
CISPLATIN [listing 2 of 2 here]	–	5.54	5.14
